Active and inactive are the calls of the source. The calls are words filed in the database; no cut-off is given here.
How the values were obtained:
[1] = Toxicity in Balb/c nude mouse xenografted with human MV4-11 cells assessed as reduction in body weight at 10 to 50 mg/kg, administered once daily; type: organism-based; settings: in vivo
[2] = target: Voltage-gated inwardly rectifying potassium channel KCNH2 (Homo sapiens, UniProt Q12809); assay: Inhibition of human ERG at 40 uM by automatic patch clamp method
MV4-11 [3] = assay: Induction of apoptosis in human MV4-11 cells assessed as increase in cleaved caspase-9 level after 24 hrs by Western blot analysis; type: functional, cell-based
Method in brief: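 MV4-11 cells exposed to test agent at the indicated doses for 24 h. Lysates immunoblotted for full-length and cleaved caspase-3, -7, -8 and -9, with GAPDH as the loading reference.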

MDA-MB-468 = assay: Antiproliferative activity against human MDA-MB-468 cells after 72 hrs by CCK8 or SRB assay; type: functional, cell-based
[4] = target: Transcription initiation factor TFIID subunit 1 (Homo sapiens) (UniProt P21675); assay: Binding affinity to human partial length TAF1 bromodomain 2 (D1521 to D1656 residues) expressed in Escherichia coli BL21 cells assessed as residual binding level at 1 uM measured after 1 hr by quantitative PCR based BROMOscan assay relative to control
Method in brief: (§1)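 Bromodomain panel screen (32 bromodomains) run at 1 μM single concentration; primary binding reported as 'Percent Control', lower values meaning stronger interaction.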

NCI-H1299 = assay: Antiproliferative activity against human NCI-H1299 cells after 72 hrs by CCK8 or SRB assay; type: functional, cell-based
MV4-11 [5] = assay: Induction of apoptosis in human MV4-11 cells assessed as reduction in BID level after 24 hrs by Western blot analysis; type: functional, cell-based
Method in brief: (§2)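 MV4-11 cells exposed to compound at the indicated doses for 24 h; lysates probed by Western blotting for the target protein, with GAPDH as loading control.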

[6] = Clearance in dog liver microsomes; type: ADME, Canis lupus familiaris, Microsome; settings: read-out: CLH
[7] = Drug uptake in tumor of Balb/c nude mouse xenografted with human MV4-11 cells at 25 to 50 mg/kg, po measured after 8 hrs; type: ADME, organism-based, Neoplasm; settings: in vivo
Method in brief: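 MV4-11 xenografts in BALB/c nude mice given oral compound; drug concentrations in plasma and tumor tissue measured at 1 h and 8 h after dosing.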

MV4-11 [8] = assay: Induction of apoptosis in human MV4-11 cells assessed as reduction in XIAP level after 24 hrs by Western blot analysis; type: functional, cell-based
[9] = Cmax in ICR mouse plasma at 100 mg/kg, po administered via gavage measured after 0.25 to 24 hrs by UPLC/MS analysis; type: ADME, organism-based; set-up: dose 100 mg/kg, route oral
Method in brief: (§3)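 Male ICR mice dosed orally in 1% DMSO/0.5% HPMC vehicle; plasma or brain drug levels used to derive Tmax, Cmax, AUC0-t, AUC0-inf and T1/2.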

[10] = Tmax in dog plasma at 3 mg/kg, po; type: ADME, organism-based, Canis lupus familiaris
Method in brief: (§4)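 Oral dosing in 1% DMSO/0.5% HPMC vehicle (dog 3 mg/kg; rat 10 mg/kg); plasma drug levels measured.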

[11] = Half life in rat liver microsomes; type: ADME, Microsome
[12] = target: Bromodomain-containing protein 2 (Homo sapiens) (UniProt P25440); assay: Inhibition of BRD2 bromodomain 1 (unknown origin)
CYP3A4 = CYP3A4 (Homo sapiens, UniProt P08684); assay: Reversible inhibition of CYP3A4 in human liver microsomes at 10 uM using midazolam or testosterone as substrate preincubated for 5 mins followed by NADPH addition and measured after 20 mins relative to control; type: ADME; settings: probe midazolam or testosterone
Method in brief: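 Human liver microsomes 0.2 mg/mL, 100 mM phosphate pH 7.4, 10 μM test compound, probe cocktail (10 μM midazolam, 100 μM testosterone, 10 μM dextromethorphan, 20 μM diclofenac, 100 μM phenacetin, 100 μM mephenytoin); organic solvent <1%; 5 min preincubation at 37 °C, started with NADPH-generating system, 20 min reaction; metabolite formation expressed relative to PBS control.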

[13] = target: ATPase family AAA domain-containing protein 2B (Homo sapiens) (UniProt Q9ULI0); assay: Binding affinity to human partial length ATAD2B (Q955 to R1082 residues) expressed in Escherichia coli BL21 cells assessed as residual binding level at 1 uM measured after 1 hr by quantitative PCR based BROMOscan assay relative to control
Method in brief: (§5)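 A BROMOScan competition-binding panel of 32 bromodomains was run at a single 1 μM compound concentration. Results are primary-screen 'Percent Control', where lower values indicate stronger binding.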

[14] = Ratio of drug level in brain to plasma in rat; type: ADME
Method in brief: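 Rats dosed orally at 50 mg/kg in 1% DMSO/0.5% HPMC; drug measured in plasma and brain.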

[15] = target: Bromodomain-containing protein 9 (Homo sapiens) (UniProt Q9H8M2); assay: Binding affinity to human partial length BRD9 (R130 to V259 residues) expressed in Escherichia coli BL21 cells assessed as residual binding level at 1 uM measured after 1 hr by quantitative PCR based BROMOscan assay relative to control; method in brief: as §5
MV4-11 [16] = assay: Induction of apoptosis in human MV4-11 cells assessed as reduction in c-IAP1 level after 24 hrs by Western blot analysis; type: functional, cell-based
MV4-11 [17] = assay: Antitumor activity against human MV4-11 cells xenografted in Balb/c nude mouse assessed as tumor growth inhibition at 25 mg/kg, po administered once daily and measured twice a week by caliper method relative to control; type: functional; settings: MV4-11, po, read-out: TGI
[18] = target: Protein polybromo-1 (Homo sapiens) (UniProt Q86U86); assay: Binding affinity to human partial length PB1 bromodomain 2 (S178 to E291 residues) expressed in Escherichia coli BL21 cells assessed as residual binding level at 1 uM measured after 1 hr by quantitative PCR based BROMOscan assay relative to control; method in brief: as §1
[19] = target: SWI/SNF-related matrix-associated actin-dependent regulator of chromatin subfamily A member 4 (Homo sapiens) (UniProt P51532); assay: Binding affinity to human partial length SMARCA4 (A1448 to S1575 residues) expressed in Escherichia coli BL21 cells assessed as residual binding level at 1 uM measured after 1 hr by quantitative PCR based BROMOscan assay relative to control; method in brief: as §1
[20] = Half life in ICR mouse plasma at 100 mg/kg, po administered via gavage measured after 0.25 to 24 hrs by UPLC/MS analysis; type: ADME, organism-based; method in brief: as §3
[21] = Tmax in rat plasma at 10 mg/kg, po; type: ADME, organism-based; method in brief: as §4
[22] = target: Nucleosome-remodeling factor subunit BPTF (Homo sapiens) (UniProt Q12830); assay: Binding affinity to human partial length FALZ (S2791 to H2911 residues) expressed in Escherichia coli BL21 cells assessed as residual binding level at 1 uM measured after 1 hr by quantitative PCR based BROMOscan assay relative to control; method in brief: as §5
MV4-11 [23] = assay: Induction of apoptosis in human MV4-11 cells assessed as increase in cleaved caspase-3 level after 24 hrs by Western blot analysis; type: functional, cell-based; method in brief: as §2
[24] = Tmax in ICR mouse at 10 mg/kg, po administered via gavage measured after 0.25 to 24 hrs by UPLC/MS analysis; type: ADME, organism-based; settings: in vivo
Method in brief: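 Male ICR mice dosed orally (3, 10 or 100 mg/kg, per line) in 1% DMSO/0.5% HPMC vehicle; plasma drug levels measured.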

Bromodomain-containing protein 2 (Homo sapiens), sequence (P25440 whole entry, looked up): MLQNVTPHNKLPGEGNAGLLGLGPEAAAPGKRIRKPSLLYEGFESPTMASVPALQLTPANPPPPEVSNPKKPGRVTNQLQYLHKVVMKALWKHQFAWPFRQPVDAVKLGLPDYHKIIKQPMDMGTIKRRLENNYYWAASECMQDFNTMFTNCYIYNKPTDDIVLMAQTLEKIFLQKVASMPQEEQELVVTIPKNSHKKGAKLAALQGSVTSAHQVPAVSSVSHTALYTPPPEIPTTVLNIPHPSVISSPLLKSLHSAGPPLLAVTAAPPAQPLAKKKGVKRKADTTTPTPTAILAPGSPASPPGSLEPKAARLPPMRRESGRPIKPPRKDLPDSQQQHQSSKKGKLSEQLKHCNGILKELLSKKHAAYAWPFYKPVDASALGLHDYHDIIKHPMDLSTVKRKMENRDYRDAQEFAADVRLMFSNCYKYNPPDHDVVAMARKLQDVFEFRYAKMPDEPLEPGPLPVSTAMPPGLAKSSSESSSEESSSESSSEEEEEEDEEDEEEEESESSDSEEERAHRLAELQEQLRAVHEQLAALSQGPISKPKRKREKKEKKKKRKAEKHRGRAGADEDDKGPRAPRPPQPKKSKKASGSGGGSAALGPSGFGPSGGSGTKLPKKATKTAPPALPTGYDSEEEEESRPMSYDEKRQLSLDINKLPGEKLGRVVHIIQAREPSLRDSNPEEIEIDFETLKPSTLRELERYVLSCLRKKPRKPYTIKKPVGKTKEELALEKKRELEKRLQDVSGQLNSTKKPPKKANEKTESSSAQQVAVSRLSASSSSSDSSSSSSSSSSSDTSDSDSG
Bromodomain-containing protein 9 (Homo sapiens), sequence (Q9H8M2 whole entry, the tested form may be a part): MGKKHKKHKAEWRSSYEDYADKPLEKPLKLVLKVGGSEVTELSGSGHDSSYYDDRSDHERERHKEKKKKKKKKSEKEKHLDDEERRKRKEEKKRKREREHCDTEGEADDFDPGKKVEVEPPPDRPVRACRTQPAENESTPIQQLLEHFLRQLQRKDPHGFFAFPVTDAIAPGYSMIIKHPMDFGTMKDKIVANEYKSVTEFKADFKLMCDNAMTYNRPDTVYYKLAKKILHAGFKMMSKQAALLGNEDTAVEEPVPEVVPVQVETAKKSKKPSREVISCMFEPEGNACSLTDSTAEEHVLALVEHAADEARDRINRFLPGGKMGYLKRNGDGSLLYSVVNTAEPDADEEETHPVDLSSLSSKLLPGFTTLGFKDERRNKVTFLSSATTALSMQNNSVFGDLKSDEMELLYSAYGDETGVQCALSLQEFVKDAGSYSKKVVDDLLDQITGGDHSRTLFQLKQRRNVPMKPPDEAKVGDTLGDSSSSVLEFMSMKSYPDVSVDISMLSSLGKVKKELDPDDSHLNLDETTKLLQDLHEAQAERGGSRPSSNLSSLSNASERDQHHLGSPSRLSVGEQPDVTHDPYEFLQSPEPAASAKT
Transcription initiation factor TFIID subunit 1 (Homo sapiens), sequence (P21675 whole entry, the tested form may be a part): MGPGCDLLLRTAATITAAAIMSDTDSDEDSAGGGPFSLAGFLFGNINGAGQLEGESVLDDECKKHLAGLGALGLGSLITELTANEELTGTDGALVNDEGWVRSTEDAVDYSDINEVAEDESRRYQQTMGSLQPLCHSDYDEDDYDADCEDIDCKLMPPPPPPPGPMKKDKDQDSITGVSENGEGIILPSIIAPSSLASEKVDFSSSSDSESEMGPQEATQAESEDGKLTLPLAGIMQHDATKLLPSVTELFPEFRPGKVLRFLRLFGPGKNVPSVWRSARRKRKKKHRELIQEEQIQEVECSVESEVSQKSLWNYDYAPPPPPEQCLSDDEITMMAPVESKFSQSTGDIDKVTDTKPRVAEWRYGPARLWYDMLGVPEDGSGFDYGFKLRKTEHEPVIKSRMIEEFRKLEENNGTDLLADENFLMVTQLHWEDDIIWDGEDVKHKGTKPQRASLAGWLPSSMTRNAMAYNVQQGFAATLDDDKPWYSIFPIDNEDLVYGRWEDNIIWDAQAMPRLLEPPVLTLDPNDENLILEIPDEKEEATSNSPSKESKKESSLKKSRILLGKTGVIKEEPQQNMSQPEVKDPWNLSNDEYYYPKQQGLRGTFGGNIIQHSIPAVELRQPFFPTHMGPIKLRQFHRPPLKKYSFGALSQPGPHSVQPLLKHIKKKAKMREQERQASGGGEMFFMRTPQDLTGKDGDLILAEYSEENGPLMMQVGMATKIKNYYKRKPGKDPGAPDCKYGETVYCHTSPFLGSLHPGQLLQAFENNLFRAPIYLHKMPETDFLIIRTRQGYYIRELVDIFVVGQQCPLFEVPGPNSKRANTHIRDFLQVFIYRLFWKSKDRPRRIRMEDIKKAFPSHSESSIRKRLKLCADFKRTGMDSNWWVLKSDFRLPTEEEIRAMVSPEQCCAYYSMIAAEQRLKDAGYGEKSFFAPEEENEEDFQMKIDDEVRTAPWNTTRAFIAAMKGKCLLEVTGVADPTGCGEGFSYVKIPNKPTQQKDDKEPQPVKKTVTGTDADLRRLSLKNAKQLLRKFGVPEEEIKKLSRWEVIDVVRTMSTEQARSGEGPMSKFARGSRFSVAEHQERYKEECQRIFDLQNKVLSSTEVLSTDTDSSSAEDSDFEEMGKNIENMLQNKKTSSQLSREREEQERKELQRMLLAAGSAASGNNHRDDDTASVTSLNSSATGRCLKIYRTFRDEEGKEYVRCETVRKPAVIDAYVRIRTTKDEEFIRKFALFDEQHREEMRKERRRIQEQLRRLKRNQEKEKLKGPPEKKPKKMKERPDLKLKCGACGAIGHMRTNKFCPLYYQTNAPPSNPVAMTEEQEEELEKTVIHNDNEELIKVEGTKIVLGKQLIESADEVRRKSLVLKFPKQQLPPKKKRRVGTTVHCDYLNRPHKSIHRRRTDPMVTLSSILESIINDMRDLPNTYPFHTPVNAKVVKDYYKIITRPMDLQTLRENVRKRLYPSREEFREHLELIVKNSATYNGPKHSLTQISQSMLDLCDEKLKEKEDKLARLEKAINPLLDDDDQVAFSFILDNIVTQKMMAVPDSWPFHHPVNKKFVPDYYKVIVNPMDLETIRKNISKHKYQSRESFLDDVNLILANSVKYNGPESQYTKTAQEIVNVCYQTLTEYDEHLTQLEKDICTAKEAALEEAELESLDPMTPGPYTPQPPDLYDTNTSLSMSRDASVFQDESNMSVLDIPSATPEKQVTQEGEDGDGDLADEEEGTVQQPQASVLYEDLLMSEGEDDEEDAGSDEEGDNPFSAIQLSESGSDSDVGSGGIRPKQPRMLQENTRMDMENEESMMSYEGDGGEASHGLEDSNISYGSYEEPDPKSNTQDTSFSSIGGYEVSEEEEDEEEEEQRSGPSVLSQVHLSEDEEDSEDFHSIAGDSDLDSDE
Protein polybromo-1 (Homo sapiens), sequence (Q86U86 whole entry, the tested form may be a part): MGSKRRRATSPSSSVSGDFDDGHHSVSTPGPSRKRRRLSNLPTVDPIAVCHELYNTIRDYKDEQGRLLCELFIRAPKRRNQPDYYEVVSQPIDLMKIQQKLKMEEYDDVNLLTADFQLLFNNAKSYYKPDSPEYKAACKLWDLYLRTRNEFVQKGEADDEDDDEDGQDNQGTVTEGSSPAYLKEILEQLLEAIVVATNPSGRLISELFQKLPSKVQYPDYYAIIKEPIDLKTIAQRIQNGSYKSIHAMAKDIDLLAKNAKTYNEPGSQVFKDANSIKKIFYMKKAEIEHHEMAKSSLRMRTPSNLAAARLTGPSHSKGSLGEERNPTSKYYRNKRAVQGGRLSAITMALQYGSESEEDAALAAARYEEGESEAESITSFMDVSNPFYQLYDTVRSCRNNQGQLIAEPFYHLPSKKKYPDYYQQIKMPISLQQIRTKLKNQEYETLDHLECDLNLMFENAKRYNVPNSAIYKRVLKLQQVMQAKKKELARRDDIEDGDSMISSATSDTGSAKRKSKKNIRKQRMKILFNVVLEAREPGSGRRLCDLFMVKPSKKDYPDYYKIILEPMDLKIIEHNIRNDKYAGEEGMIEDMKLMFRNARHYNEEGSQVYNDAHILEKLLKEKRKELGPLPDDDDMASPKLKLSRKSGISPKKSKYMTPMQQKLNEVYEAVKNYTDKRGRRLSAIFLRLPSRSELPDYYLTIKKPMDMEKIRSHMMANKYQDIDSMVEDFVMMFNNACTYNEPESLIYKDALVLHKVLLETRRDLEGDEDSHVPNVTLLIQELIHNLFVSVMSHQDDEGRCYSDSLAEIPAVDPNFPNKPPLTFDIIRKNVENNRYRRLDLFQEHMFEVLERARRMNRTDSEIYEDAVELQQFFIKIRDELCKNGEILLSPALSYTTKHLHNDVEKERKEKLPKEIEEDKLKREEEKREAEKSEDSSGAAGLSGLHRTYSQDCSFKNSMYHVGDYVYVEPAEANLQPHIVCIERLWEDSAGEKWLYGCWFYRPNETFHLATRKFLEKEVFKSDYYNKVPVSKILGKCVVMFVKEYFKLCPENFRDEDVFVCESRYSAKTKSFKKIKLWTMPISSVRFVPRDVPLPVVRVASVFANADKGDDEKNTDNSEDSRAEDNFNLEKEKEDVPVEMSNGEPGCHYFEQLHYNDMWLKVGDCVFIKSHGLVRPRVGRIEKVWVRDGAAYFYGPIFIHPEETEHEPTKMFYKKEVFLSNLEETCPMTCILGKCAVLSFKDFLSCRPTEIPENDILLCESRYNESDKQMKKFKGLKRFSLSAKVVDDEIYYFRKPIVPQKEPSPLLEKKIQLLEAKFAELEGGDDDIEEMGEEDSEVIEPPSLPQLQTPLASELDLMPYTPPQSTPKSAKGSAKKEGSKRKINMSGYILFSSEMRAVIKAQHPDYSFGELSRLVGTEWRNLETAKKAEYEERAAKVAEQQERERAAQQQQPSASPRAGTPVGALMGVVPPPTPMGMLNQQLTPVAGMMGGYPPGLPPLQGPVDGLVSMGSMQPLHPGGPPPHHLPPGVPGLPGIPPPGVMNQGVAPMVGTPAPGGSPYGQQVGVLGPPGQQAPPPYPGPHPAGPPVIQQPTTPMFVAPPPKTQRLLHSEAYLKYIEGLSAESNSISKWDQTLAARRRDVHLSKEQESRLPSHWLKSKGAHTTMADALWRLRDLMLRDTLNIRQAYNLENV

Structure (SMILES): Cc1ccc(-n2nc(C(=O)N3C[C@@H](C)N[C@@H](C)C3)nc2-c2ccc3c(c2)N(C2CCCC2)[C@H](C)C(=O)N3C)cc1
- Activity [1]: Non-Toxic
- inhibition (INH) [2]: Not Active
- Activity (MV4-11 [3]): Dose-dependent effect
- Activity (MDA-MB-468): Active
- Activity [4]: 5 to 20%
- Activity (NCI-H1299): Active
- Activity (MV4-11 [5]): Dose-dependent effect
- microsomal CLint [6]: 77 µL/min/mg
- Drug uptake [7]: Active
- Activity (MV4-11 [8]): Dose-dependent effect
- Cmax [9]: 13800 ng/mL
- Tmax [10]: 0.5 h
- half-life [11]: 0.817 h
- inhibition activity call (active/inactive) [12]: Active
- inhibition at 20 min, 10 µM (CYP3A4): 23 to 28%
- Activity [13]: 70 to 100%
- BPR [14]: 8.7%
- Activity [15]: 70 to 100%
- Activity (MV4-11 [16]): Dose-dependent effect
- inhibition in vivo at 25 mg/kg (MV4-11 [17]): 89.7%
- Activity [18]: 70 to 100%
- Activity [19]: 70 to 100%
- half-life [20]: 4.4 h
- Tmax [21]: 2.3 h
- Activity [22]: 70 to 100%
- Activity (MV4-11 [23]): Dose-dependent effect
- Tmax [24]: 1.1 h

Reference: ChEMBL document CHEMBL4414574, “Structure-Based Discovery and Development of a Series of Potent and Selective Bromodomain and Extra-Terminal Protein Inhibitors” (J Med Chem, 2019)
